Drawing on ChEMBL document CHEMBL5653630, “Activation of the p53-MDM4 regulatory axis defines the anti-tumour response to PRMT5 inhibition through its role in regulating cellular splicing” (Sci Rep, 2018), this text covers GI50, inhibition and Activity for 2 compounds.

One experiment concerns SW 962. The experiment in a line: Antiproliferative activity against human SW 962 cells assessed as cell growth inhibition incubated for 10 days. Type of experiment: functional. The conditions noted are these: SW 962, 240 h, time 10 day.
The subject of a further experiment is NCI-H508. Put plainly: Antiproliferative activity against human NCI-H508 cells assessed as cell growth inhibition incubated for 10 days. It is filed as functional. The conditions noted are these: NCI-H508, 240 h, time 10 day.
For a further experiment, the system named is NCI-H596. The experiment in a line: Antiproliferative activity against human NCI-H596 cells assessed as cell growth inhibition incubated for 10 days. The conditions noted are these: NCI-H596, 240 h, time 10 day. It is filed as functional.
A further experiment deals with DMS-53. The experiment in a line: Antiproliferative activity against human DMS-53 cells assessed as cell growth inhibition incubated for 10 days. Conditions: DMS-53, 240 h, time 10 day. Type of experiment: functional. The procedure, abridged: (§1)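 Outsourced panel run in 384-well plates. Cells were grown in RPMI-1640/10% FBS or a special medium at 37°C, 5% CO2. Compound was added 24 h after seeding as a 10-point, 3.16-fold series in 0.1% DMSO. Medium was refreshed and cells re-dosed at 168 h, with a time-zero plate kept. At 240 h cells were fixed, nuclei stained and imaged. gIC50 is growth midway between untreated and time zero, from a 4-parameter fit.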

The next experiment relates to Y79. Put plainly: Antiproliferative activity against human Y79 cells assessed as cell growth inhibition incubated for 10 days. It is filed as functional. Conditions: Y79, 240 h, time 10 day.
Another experiment relates to SW48. The experiment in a line: Antiproliferative activity against human SW48 cells assessed as cell growth inhibition incubated for 10 days. It is filed as functional. Conditions: SW48, 240 h, time 10 day.
A short description of experiment [1]: Antiproliferative activity against human RKOAS451 cells assessed as cell growth inhibition incubated for 10 days. It is filed as functional. Conditions: RKOAS451, 240 h, time 10 day.
Experiment [2] in a line: Antiproliferative activity against human HUH-6-clone5 cells assessed as cell growth inhibition incubated for 10 days. Type of experiment: functional. Conditions: HUH-6-clone5, 240 h, time 10 day. The method in brief:
as §1

The subject of a further experiment is A-431. Put plainly: Antiproliferative activity against human A-431 cells assessed as cell growth inhibition incubated for 10 days. Type of experiment: functional. Conditions: A-431, 240 h, time 10 day. The method in brief: (§2)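 Cells kept in RPMI-1640 with 10% FBS, 2 mM L-alanyl-L-glutamine and 1 mM Na pyruvate (or a special medium) at 37°C, 5% CO2. Compound added 24 h after seeding, 10 concentrations in 3.16-fold dilution, 0.1% DMSO final. Medium replaced and cells re-dosed at 168 h; 240 h incubation. Nuclei fixed, dye-stained and imaged. gIC50 = growth midway between untreated and time-zero cell counts, from a 4-parameter fit.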

The test system of the next experiment is DOHH-2. Put plainly: Antiproliferative activity against human DOHH-2 cells assessed as cell growth inhibition incubated for 6 days by celltiter-glo assay. Type of experiment: functional. The conditions noted are these: DOHH-2, 144 h, time 6 day.
For another experiment, the system named is SW872. The experiment in a line: Antiproliferative activity against human SW872 cells assessed as cell growth inhibition incubated for 10 days. Type of experiment: functional. The conditions noted are these: SW872, 240 h, time 10 day.
The next experiment concerns SW982. Put plainly: Antiproliferative activity against human SW982 cells assessed as cell growth inhibition incubated for 10 days. Type of experiment: functional. Conditions: SW982, 240 h, time 10 day.
A further experiment relates to SHP77. Put plainly: Antiproliferative activity against human SHP77 cells assessed as cell growth inhibition incubated for 10 days. The conditions noted are these: SHP77, 240 h, time 10 day. It is filed as functional.
The next experiment concerns SK-UT-1. The experiment in a line: Antiproliferative activity against human SK-UT-1 cells assessed as cell growth inhibition incubated for 10 days. Type of experiment: functional. Conditions: SK-UT-1, 240 h, time 10 day.
The nature of experiment [3]: Antiproliferative activity against human SW579 cells assessed as cell growth inhibition incubated for 10 days. The conditions noted are these: SW579, 240 h, time 10 day. Type of experiment: functional.
For the next experiment, the system named is KLE. The experiment in a line: Antiproliferative activity against human KLE cells assessed as cell growth inhibition incubated for 10 days. Type of experiment: functional. The conditions noted are these: 240 h, time 10 day. The method in brief: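 Cells grown in RPMI-1640 with 10% FBS, 2 mM L-alanyl-L-glutamine and 1 mM Na pyruvate (or special medium) at 37°C, 5% CO2. Compound was added 24 h after seeding, with a parallel time-zero plate. Medium was replaced and the compound re-dosed at 168 h. Dosing used 10 concentrations (3.16-fold dilutions, 0.1% DMSO) over a 240 h incubation. Nuclei were stained and imaged. gIC50 is growth midway between untreated and time-zero, from a 4-parameter fit.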

The subject of the next experiment is NCI-H446. The experiment in a line: Antiproliferative activity against human NCI-H446 cells assessed as cell growth inhibition incubated for 10 days. Conditions: NCI-H446, 240 h, time 10 day. It is filed as functional.
The test system of another experiment is FaDu. Put plainly: Antiproliferative activity against human FaDu cells assessed as cell growth inhibition incubated for 10 days. Type of experiment: functional. The conditions noted are these: 240 h, time 10 day. The method in brief: as §1
The test system of another experiment is SNB-19. The experiment in a line: Antiproliferative activity against human SNB-19 cells assessed as cell growth inhibition incubated for 10 days. It is filed as functional. Conditions: SNB-19, 240 h, time 10 day.
In a further experiment the test system is HMCB cell line. Put plainly: Antiproliferative activity against human HMCB cell line assessed as cell growth inhibition incubated for 10 days. It is filed as functional. Conditions: 240 h, time 10 day. The method in brief: as §1
The subject of another experiment is A673. The experiment in a line: Antiproliferative activity against human A673 cells assessed as cell growth inhibition incubated for 10 days. Type of experiment: functional. Conditions: A673, 240 h, time 10 day. The procedure, abridged: as §2
The test system of the next experiment is MIA PaCa-2. Put plainly: Antiproliferative activity against human MIA PaCa-2 cells assessed as cell growth inhibition incubated for 10 days. Conditions: MIA PaCa-2, 240 h, time 10 day. Type of experiment: functional.
Another experiment deals with MES-SA. The experiment in a line: Antiproliferative activity against human MES-SA cells assessed as cell growth inhibition incubated for 10 days. It is filed as functional. The conditions noted are these: 240 h, time 10 day.
The next experiment has as its system BXPC-3. The experiment in a line: Antiproliferative activity against human BXPC-3 cells assessed as cell growth inhibition incubated for 10 days. It is filed as functional. The conditions noted are these: BXPC-3, 240 h, time 10 day. The method in brief: as §2
For the next experiment, the system named is NCI-H441. The experiment in a line: Antiproliferative activity against human NCI-H441 cells assessed as cell growth inhibition incubated for 10 days. Type of experiment: functional. Conditions: NCI-H441, 240 h, time 10 day.
A short description of experiment [4]: Antiproliferative activity against human C4-1 cells assessed as cell growth inhibition incubated for 10 days. Conditions: C4-1, 240 h, time 10 day. It is filed as functional. The method in brief: as §2
A further experiment deals with COLO 201. Put plainly: Antiproliferative activity against human COLO201 cells assessed as cell growth inhibition incubated for 10 days. Type of experiment: functional. The conditions noted are these: COLO 201, 240 h, time 10 day. The method in brief: as §2
In another experiment the test system is BHT-101. Put plainly: Antiproliferative activity against human BHT-101 cells assessed as cell growth inhibition incubated for 10 days. It is filed as functional. The conditions noted are these: BHT-101, 240 h, time 10 day. The procedure, abridged: as §2
The next experiment deals with HT-3. Put plainly: Antiproliferative activity against human HT-3 cells assessed as cell growth inhibition incubated for 10 days. Conditions: HT-3, 240 h, time 10 day. It is filed as functional. The method in brief:
as §1

Experiment [5] deals with Z-138. The experiment in a line: In vivo inhibition of PRMT5 in human Z138 cells xenografted in mouse assessed as increase in CDKN1 expression at 100 mg/kg, po BID measured for 7 days. It is filed as functional, organism-based. The conditions noted are these: time 7.0 day.
For experiment [6], the target named is Apoptosis regulator BAX (Homo sapiens) (UniProt Q07812). The experiment in a line: In vivo inhibition of PRMT5 in human Z138 cells xenografted in mouse assessed as increase in BAX expression at 100 mg/kg, po BID measured for 7 days. Conditions: Z-138, time 7.0 day. It is filed as functional, organism-based.
Sequence of Apoptosis regulator BAX (Homo sapiens) (Q07812 whole entry): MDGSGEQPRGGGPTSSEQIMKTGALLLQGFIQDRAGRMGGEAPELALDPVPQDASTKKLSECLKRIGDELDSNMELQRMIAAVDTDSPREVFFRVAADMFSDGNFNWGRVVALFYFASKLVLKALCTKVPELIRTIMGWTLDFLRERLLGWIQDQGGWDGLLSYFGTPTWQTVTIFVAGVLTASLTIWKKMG
The test system of experiment [7] is Z-138. The experiment in a line: Induction of cell cycle arrest in human Z138 cells assessed as decrease in 2n cell population measured upto 1000 nM measured for 2 to 5 days by propidium iodide staining based flow cytometric analysis. It is filed as functional. Conditions: time 2-5 day.
The next experiment relates to MCL. Put plainly: Induction of cell cycle arrest in human MCL cells assessed as increase in 2n cell population measured upto 5000 nM measured for 3 days by propidium iodide staining based flow cytometric analysis. Conditions: time 3.0 day. Type of experiment: functional.

The source made the active and inactive calls. The calls are words filed in the database; no cut-off is given here.

Turning to `O=C(NC[C@H](O)CN1CCc2ccccc2C1)c1ccnc(NC2CCC2)c1`, the GI50 with SW 962 is 203 nM; with NCI-H508, 307 nM; in the experiment on NCI-H596 it was 188 nM; in the experiment with DMS-53, 106 nM; with Y79, 113 nM; with SW48 it was 10000 nM. In addition, the GI50 was found to be 113 nM in experiment [1]; 361 nM in [2]; 549 nM in the experiment with A-431; 116 nM in the experiment with DOHH-2; 54 nM in the experiment with SW872; 56.7 nM in the experiment on SW982. In addition, the GI50 was found to be 152 nM in the experiment with SHP77; 42.1 nM in the experiment on SK-UT-1; 83.3 nM in experiment [3]; 10000 nM in the experiment with KLE; 570 nM in the experiment on NCI-H446; 15.4 nM in the experiment on FaDu. The GI50 in the experiment with SNB-19 is 223 nM; with HMCB cell line it was 666 nM; in the experiment on A673, 119 nM; with MIA PaCa-2 it was 158 nM; in the experiment with MES-SA, 72 nM; with BXPC-3, 160 nM. Besides, the GI50 was 556 nM in the experiment with NCI-H441; 139 nM in [4]; 49.6 nM with COLO 201; 214 nM in the experiment on BHT-101; 10000 nM in the experiment on HT-3.

On to `CC(=O)N1CCC(Nc2cc(C(=O)NC[C@H](O)CN3CCc4ccccc4C3)ncn2)CC1` [PEMRAMETOSTAT], for which the inhibition entry (in the experiment on Z-138 [5]; in experiment [6]) was “Active” in each case. The result with Z-138 [7] and in the experiment on MCL was Active.
